This note sets out measurements from ChEMBL document CHEMBL2424615, “Design, synthesis, and characterization of novel tetrahydropyran-based bacterial topoisomerase inhibitors with potent anti-gram-positive activity” (J Med Chem, 2013).

In one data set the target is DNA gyrase (Staphylococcus aureus, UniProt P0A0K8+P20831). The experiment in a line: Inhibition of wild type Staphylococcus aureus DNA gyrase subunit 2GyrA/2GyrB assessed as pBR322 supercoiling after 1 hr. The format is protein-complex assay.
The test system of another data set is Escherichia coli. The experiment in a line: Antibacterial activity against wild type Escherichia coli ATCC 25922 assessed as growth inhibition by broth microdilution method. The format is functional.
The test system of a further data set is Pseudomonas aeruginosa. The data set is described as follows: Antibacterial activity against wild type Pseudomonas aeruginosa ATCC 27853 assessed as growth inhibition by broth microdilution method. The format is functional. Background: Broth dilution looks for growth in wells or tubes with falling amounts of substance.
For a further data set, the system named is Streptococcus pneumoniae. The experiment in a line: Antibacterial activity against wild type Streptococcus pneumoniae ATCC 49619 assessed as growth inhibition by broth microdilution method. The format is functional.
The test system of a further data set is Enterococcus faecium. The experiment in a line: Antibacterial activity against vancomycin-resistant Enterococcus faecium A-949 assessed as growth inhibition by broth microdilution method. The format is functional.
The subject of data set [1] is Staphylococcus aureus. The experiment in a line: Antibacterial activity against NXL-101-resistant Staphylococcus aureus harboring DNA gyrase D83N mutant assessed as growth inhibition by broth microdilution method. The format is functional.
For data set [2], the system named is Staphylococcus aureus. The experiment in a line: Antibacterial activity against methicillin and quinolone-resistant Staphylococcus aureus A-798 assessed as growth inhibition by broth microdilution method. The format is functional.
In data set [3] the test system is Staphylococcus aureus. The experiment in a line: Antibacterial activity against wild type Staphylococcus aureus ATCC 29213 assessed as growth inhibition by broth microdilution method. The format is functional.
The nature of data set [4]: Inhibition of wild type Escherichia coli ATCC 25922 DNA gyrase subunit 2GyrA/2GyrB assessed as pBR322 supercoiling after 1 hr.
Data set [5] has as its target DNA gyrase subunit A (Staphylococcus aureus, UniProt P20831, D83N). The data set is described as follows: Inhibition of NXL-101-resistant Staphylococcus aureus DNA gyrase D83N mutant assessed as pBR322 supercoiling after 1 hr.
The target in data set [6] is DNA gyrase subunit A (Staphylococcus aureus, UniProt P20831, S84L). The experiment in a line: Inhibition of quinolone-resistant Staphylococcus aureus A-798 DNA gyrase S84L mutant assessed as pBR322 supercoiling after 1 hr.
Data set [7] is described as follows: Inhibition of wild type Escherichia coli ATCC 25922 DNA topoisomerase-4 subunit 2ParC/2ParE assessed as pBR322 relaxation after 1 hr.
The target in the next data set is Topoisomerase IV (Staphylococcus aureus, UniProt P0C1S7+P0C1U9). The data set is described as follows: Inhibition of wild type Staphylococcus aureus ATCC 29213 topoisomerase-4 subunit 2GrlA/2GrlB assessed as pBR322 relaxation after 1 hr. The format is protein-complex assay.
For a further data set, the target named is hERG (KCNH2) (Homo sapiens, UniProt Q12809). The experiment in a line: Inhibition of human ERG expressed in CHO cells at 10 uM after 3 mins by patch clamp assay relative to control. The following applies: CHO cells that express human ERG. The format is cell-based.
hERG (KCNH2), sequence (Q12809 whole entry): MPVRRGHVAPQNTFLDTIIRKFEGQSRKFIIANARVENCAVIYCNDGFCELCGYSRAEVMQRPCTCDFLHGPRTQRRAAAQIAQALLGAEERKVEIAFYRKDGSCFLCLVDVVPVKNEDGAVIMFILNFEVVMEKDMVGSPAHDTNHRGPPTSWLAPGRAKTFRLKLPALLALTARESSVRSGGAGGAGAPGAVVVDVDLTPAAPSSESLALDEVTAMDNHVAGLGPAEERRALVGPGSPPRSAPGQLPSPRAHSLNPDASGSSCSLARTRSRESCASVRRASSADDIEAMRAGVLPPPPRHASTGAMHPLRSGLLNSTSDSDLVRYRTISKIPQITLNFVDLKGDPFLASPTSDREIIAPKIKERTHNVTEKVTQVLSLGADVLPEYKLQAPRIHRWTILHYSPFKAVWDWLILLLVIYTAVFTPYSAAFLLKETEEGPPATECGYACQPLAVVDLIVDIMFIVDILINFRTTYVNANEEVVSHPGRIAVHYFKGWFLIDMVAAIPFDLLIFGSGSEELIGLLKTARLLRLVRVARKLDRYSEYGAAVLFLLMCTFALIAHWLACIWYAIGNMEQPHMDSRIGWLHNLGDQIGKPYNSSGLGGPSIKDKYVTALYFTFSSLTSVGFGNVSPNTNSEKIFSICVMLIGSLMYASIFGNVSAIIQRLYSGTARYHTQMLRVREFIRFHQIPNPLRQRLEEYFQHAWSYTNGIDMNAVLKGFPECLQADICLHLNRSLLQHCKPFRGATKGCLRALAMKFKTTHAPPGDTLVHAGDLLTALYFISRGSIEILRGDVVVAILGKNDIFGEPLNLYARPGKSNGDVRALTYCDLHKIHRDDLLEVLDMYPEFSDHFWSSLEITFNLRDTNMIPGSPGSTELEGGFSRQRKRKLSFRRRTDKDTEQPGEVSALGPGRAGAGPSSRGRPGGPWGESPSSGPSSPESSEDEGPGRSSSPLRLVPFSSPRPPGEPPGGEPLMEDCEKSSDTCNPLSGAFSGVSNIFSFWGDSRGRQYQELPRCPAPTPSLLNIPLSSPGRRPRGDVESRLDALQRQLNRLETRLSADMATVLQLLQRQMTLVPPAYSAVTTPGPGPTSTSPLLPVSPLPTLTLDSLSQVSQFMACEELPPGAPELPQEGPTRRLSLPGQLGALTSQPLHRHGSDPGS
In data set [8] the test system is Staphylococcus aureus. The data set is described as follows: Antibacterial activity against NXL-101-resistant Staphylococcus aureus A-234 harboring DNA gyrase subunit A D83N mutant assessed as growth inhibition by broth microdilution method. The format is functional.
Data set [9] concerns Staphylococcus aureus. The data set is described as follows: Spontaneous resistance frequency for Staphylococcus aureus ATCC 25923 at 4 times MIC to 16 times MIC after 48 hrs relative to NXL-101. The format is functional. In short, it runs like this: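 Incubated 48 h at 37 °C. Frequency calculated as resistant colonies divided by viable bacteria plated, with the viable count taken on drug-free agar.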

What is called IC50 is the concentration that gives 50% inhibition. What is called MIC is the lowest concentration found to suppress growth. Regarding `COc1ccc2ncc(F)c([C@@H](O)CC[C@@H]3CCN(CCSc4cccs4)C[C@@H]3C(=O)O)c2c1`, the IC50 on DNA gyrase amounted to 125 nM; in [4], 32000 nM; on DNA gyrase subunit A [5], 128000 nM; at DNA gyrase subunit A [6] it was 125 nM; in data set [7] it was 2000 nM; at Topoisomerase IV, 128000 nM. The minimal inhibitory concentration (MIC) was above 8 µg/mL in the data set on Escherichia coli; above 8 µg/mL in the data set with Pseudomonas aeruginosa; 1 µg/mL in the data set with Streptococcus pneumoniae; 1 µg/mL with Enterococcus faecium; above 8 µg/mL with Staphylococcus aureus [1]; 0.25 µg/mL with Staphylococcus aureus [2]. The MIC in the data set on Staphylococcus aureus [3] came out at 0.125 µg/mL.
For `N#Cc1ccc2ccc(=O)n(CCN3CC[C@H](NCc4cc5c(cn4)OCCO5)[C@H](F)C3)c2c1`, the IC50 on DNA gyrase was found to be 30 nM; in data set [4], 8000 nM; on DNA gyrase subunit A [5], 32000 nM; at DNA gyrase subunit A [6], 30 nM; in data set [7] it was 125 nM; on Topoisomerase IV, 8000 nM. Moreover, the minimum inhibitory concentration (MIC) in the data set with Escherichia coli is 8 µg/mL; in the data set on Pseudomonas aeruginosa, above 8 µg/mL; in the data set on Streptococcus pneumoniae, 0.25 µg/mL; in the data set with Enterococcus faecium, 0.5 µg/mL; in the data set with Staphylococcus aureus [1], 1 µg/mL; with Staphylococcus aureus [2] it was 0.015 µg/mL. Also, the MIC in the data set on Staphylococcus aureus [3] worked out at 0.015 µg/mL.
A word on the inhibition: it is how much of the control response was suppressed. Low readings indicate a weak effect, high ones a strong effect. In the case of `COc1ccc2ncc(F)c([C@@H](O)[C@H](O)[C@@H]3CC[C@@H](NCc4ccc5c(n4)NC(=O)CS5)CO3)c2c1`, the inhibition at 0.05 h, 10 µM against hERG (KCNH2) worked out at 15%. Besides, the IC50 at DNA gyrase was 125 nM; in data set [4], 2000 nM; in [7], 125 nM; at Topoisomerase IV, 8000 nM. Moreover, the minimum inhibitory concentration (MIC) with Staphylococcus aureus [8] was above 8 µg/mL; with Escherichia coli, 4 µg/mL; in the data set with Pseudomonas aeruginosa, above 8 µg/mL; with Streptococcus pneumoniae, 0.25 µg/mL; with Staphylococcus aureus [3], 0.25 µg/mL.
Take `COc1ccc2ncc(F)c([C@@H](O)[C@H](O)[C@@H]3CC[C@@H](NCc4ccc5c(n4)NC(=O)CS5)CO3)c2n1`: the “fold change (FC)” value in the data set with Staphylococcus aureus [9] turned out to be 10. The inhibition at 0.05 h, 10 µM on hERG (KCNH2) is 54%. Moreover, the IC50 on DNA gyrase came to 30 nM; in data set [4], 500 nM; in data set [7] it was 30 nM; on Topoisomerase IV it was 500 nM. Moreover, the minimum inhibitory concentration (MIC) in the data set with Staphylococcus aureus [8] was 0.25 µg/mL; in the data set with Escherichia coli, 1 µg/mL; in the data set on Pseudomonas aeruginosa it was above 8 µg/mL; with Streptococcus pneumoniae, 0.06 µg/mL; in the data set on Staphylococcus aureus [3], 0.03 µg/mL.
On hERG (KCNH2), `COc1cnc2ccc(F)c([C@@H](O)[C@H](O)[C@@H]3CC[C@@H](NCc4cc5c(cn4)OCCO5)CO3)c2n1` showed an inhibition at 0.05 h, 10 µM of 11%. The IC50 at DNA gyrase stood at 125 nM; in data set [4], 8000 nM; in data set [7], 500 nM; at Topoisomerase IV, 8000 nM. For the same molecule, the minimum inhibitory concentration (MIC) in the data set with Staphylococcus aureus [8] is 8 µg/mL; in the data set with Escherichia coli, 8 µg/mL; in the data set with Pseudomonas aeruginosa, above 8 µg/mL; in the data set on Streptococcus pneumoniae it was 0.125 µg/mL; in the data set on Staphylococcus aureus [3], at most 0.015 µg/mL.
On hERG (KCNH2), `COc1cnc2ccc(F)c([C@@H](O)[C@H](O)[C@@H]3CC[C@@H](NCc4cc5c(nn4)OCCS5)CO3)c2n1` came in with an inhibition at 0.05 h, 10 µM of 0%. The IC50 was 125 nM on DNA gyrase, 8000 nM in [4], 2000 nM in [7] and above 8000 nM at Topoisomerase IV. Also, the MIC in the data set with Staphylococcus aureus [8] is 8 µg/mL; in the data set on Escherichia coli, above 8 µg/mL; in the data set with Pseudomonas aeruginosa it was above 8 µg/mL; in the data set on Streptococcus pneumoniae, 0.125 µg/mL; in the data set with Staphylococcus aureus [3], at most 0.015 µg/mL.
Consider `COc1ccc2ncc(F)c([C@@H](O)[C@H](O)[C@@H]3CC[C@@H](NCc4cc5c(cn4)OCCO5)CO3)c2n1`, for which the inhibition at 0.05 h, 10 µM against hERG (KCNH2) was 10%. The 50% inhibitory concentration (IC50) on DNA gyrase was determined as 30 nM; in data set [4] it was 8000 nM; in data set [7], 125 nM; at Topoisomerase IV it was 8000 nM. Also, the minimum inhibitory concentration (MIC) with Staphylococcus aureus [8] is 2 µg/mL; in the data set on Escherichia coli, above 8 µg/mL; with Pseudomonas aeruginosa it was above 8 µg/mL; with Streptococcus pneumoniae, 0.03 µg/mL; with Staphylococcus aureus [3], 0.03 µg/mL.
On to `COc1ccc2ncc(F)c([C@@H](O)[C@H](O)[C@@H]3CC[C@@H](NCc4cc5c(nn4)OCCS5)CO3)c2n1`, for which the inhibition at 0.05 h, 10 µM against hERG (KCNH2) came to 3%. Also, the IC50 on DNA gyrase was found to be 125 nM; in data set [4], 8000 nM; in data set [7], 500 nM; at Topoisomerase IV, 8000 nM. Further, the minimal inhibitory concentration (MIC) was 8 µg/mL in the data set on Staphylococcus aureus [8]; above 8 µg/mL in the data set on Escherichia coli; above 8 µg/mL in the data set with Pseudomonas aeruginosa; 0.06 µg/mL with Streptococcus pneumoniae; at most 0.015 µg/mL in the data set with Staphylococcus aureus [3].
For the molecule `COc1ccc2ncc(F)c([C@@H](O)[C@H](O)[C@@H]3CC[C@@H](NCc4cc5c(nn4)OCCO5)CO3)c2n1`, the inhibition at 0.05 h, 10 µM on hERG (KCNH2) amounted to 7%. The IC50 was 125 nM at DNA gyrase, above 8000 nM in [4], 2000 nM in data set [7] and above 8000 nM on Topoisomerase IV. Further, the minimum inhibitory concentration (MIC) in the data set on Staphylococcus aureus [8] was above 8 µg/mL; with Escherichia coli it was above 8 µg/mL; in the data set on Pseudomonas aeruginosa, above 8 µg/mL; with Streptococcus pneumoniae it was 0.5 µg/mL; in the data set on Staphylococcus aureus [3], 0.125 µg/mL.
In the case of `COc1ccc2nccc(NC(=O)[C@H]3CC[C@H](NCc4ccc5c(n4)NC(=O)CS5)CC3)c2n1`, the concentration for half-maximal inhibition (IC50) on DNA gyrase worked out at 30 nM; on DNA gyrase subunit A [5], 8000 nM; at DNA gyrase subunit A [6], 8 nM; in data set [7] it was 8 nM; on Topoisomerase IV, 125 nM. Moreover, the MIC with Escherichia coli is 0.25 µg/mL; with Pseudomonas aeruginosa, 8 µg/mL; with Streptococcus pneumoniae it was 0.063 µg/mL; in the data set on Enterococcus faecium it was 0.063 µg/mL; in the data set with Staphylococcus aureus [1], 0.25 µg/mL; with Staphylococcus aureus [2], 0.015 µg/mL. In addition, in the data set with Staphylococcus aureus [3], the minimal inhibitory concentration (MIC) amounted to 0.015 µg/mL.
Consider `O=c1ccc2ccc(F)c3c2n1CC3CN1CCC(NCc2cc3c(cn2)OCCO3)CC1` (centres undefined), for which the IC50 on DNA gyrase is 125 nM; on DNA gyrase subunit A [5] it was 2000 nM; on DNA gyrase subunit A [6], 30 nM; in [7] it was 500 nM; at Topoisomerase IV it was 2000 nM. Also, the minimal inhibitory concentration (MIC) in the data set on Escherichia coli is 1 µg/mL; with Pseudomonas aeruginosa, above 8 µg/mL; in the data set on Streptococcus pneumoniae it was 0.015 µg/mL; in the data set with Enterococcus faecium, 0.06 µg/mL; in the data set with Staphylococcus aureus [1], 1 µg/mL; in the data set on Staphylococcus aureus [2], 0.015 µg/mL. The MIC in the data set on Staphylococcus aureus [3] is 0.015 µg/mL.
For the molecule `COc1ccc2nccc(C(O)C[C@@H]3CC[C@@H](NCc4ccc5c(n4)NC(=O)CS5)CO3)c2n1` (mixture of isomers), the inhibition at 0.05 h, 10 µM against hERG (KCNH2) is 99%. Also, the IC50 is below 30 nM on DNA gyrase, 500 nM in data set [4], below 30 nM in [7] and above 8000 nM at Topoisomerase IV. Further, the minimal inhibitory concentration (MIC) was 0.5 µg/mL with Staphylococcus aureus [8]; 1 µg/mL in the data set on Escherichia coli; above 8 µg/mL with Pseudomonas aeruginosa; 0.03 µg/mL in the data set with Streptococcus pneumoniae; 0.03 µg/mL with Staphylococcus aureus [3].
Turning to `O=C(O)c1cn(C2CC2)c2cc(N3CCNCC3)c(F)cc2c1=O` [CIPROFLOXACIN], the minimum inhibitory concentration (MIC) in the data set with Escherichia coli was 0.016 µg/mL; in the data set with Pseudomonas aeruginosa it was 0.25 µg/mL; with Streptococcus pneumoniae it was 1 µg/mL; with Enterococcus faecium, above 8 µg/mL; in the data set on Staphylococcus aureus [1], 0.25 µg/mL; in the data set with Staphylococcus aureus [2], above 8 µg/mL. In the data set on Staphylococcus aureus [3], the minimum inhibitory concentration (MIC) turned out to be 0.25 µg/mL. For the same molecule, the half-maximal inhibitory concentration (IC50) in data set [4] was determined as 500 nM.
